According to ChEMBL document CHEMBL1126152, “Fluoronaphthyridines as antibacterial agents. 4. Synthesis and structure-activity relationships of 5-substituted-6-fluoro-7-(cycloalkylamino)-1,4-dihydro-4-oxo-1,8- naphthyridine-3-carboxylic acids” (J Med Chem, 1992):
≈ marks a conversion by molar mass, not a printed value.

Legend:
[1] = Solubility was measured at PH - 7.2 buffer
Bacteroides fragilis = test: In vitro for antibacterial activity against […].; assay type: functional
Summary of the method: (§1)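 MIC by serial 2-fold broth dilution in nutrient broth with an inoculum of 10^6 CFU/mL. Compound range was 0.0005–250 μg/mL. Plates were incubated 18 h at 37 °C. MIC was taken as the lowest concentration preventing visible growth.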

Pseudomonas aeruginosa [2] = test: In vitro for antibacterial activity against Pseudomonas aeruginosa; assay type: functional; summary of the method: as §1
Streptococcus pneumoniae [3] = test: Antibacterial activity against Streptococcus pneumoniae; assay type: functional
Staphylococcus aureus [4] = test: Antibacterial activity against Staphylococcus aureus; assay type: functional
Morganella morganii = test: In vitro for antibacterial activity against Morganella morganii; assay type: functional; summary of the method: as §1
[5] = Partition coefficient (logD); details: octanol/water
Enterobacter cloacae = test: In vitro for antibacterial activity against Enterobacter cloacae; assay type: functional
Proteus mirabilis = test: In vitro for antibacterial activity against Proteus mirabilis; assay type: functional; summary of the method: as §1
Escherichia coli [6] = test: In vitro for antibacterial activity against Escherichia coli; assay type: functional; summary of the method: as §1
Klebsiella pneumoniae = test: In vitro for antibacterial activity against Klebsiella pneumoniae; assay type: functional; summary of the method: as §1
Serratia marcescens = test: In vitro for antibacterial activity against Serratia marcescens; assay type: functional; summary of the method: as §1
Enterococcus faecalis = test: In vitro for antibacterial activity against Enterococcus faecalis; assay type: functional; summary of the method: as §1
Staphylococcus aureus [7] = test: animal or person; assay type: functional; details: in Mus musculus, po, read-out: PD50
[8] = Lethal dose was determined in OF1-strain female Swiss mice after intra venous administration of the drug; details: mouse, in vivo, iv
Pseudomonas aeruginosa [9] = test: animal or person; assay type: functional; details: in Mus musculus, po, read-out: PD50
Escherichia coli [10] = test: Compound was tested for […] against Escherichia coli A 15119 after oral administration of drug in mice; assay type: functional; details: read-out: PD50
Summary of the method: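 Mouse protection test against systemic infection. Compound was dissolved in sterile water and given orally to female OF1-strain Swiss mice weighing 18–25 g, with five mice per group.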

[11] = Lethal dose was determined in OF1-strain female Swiss mice after oral administration of the drug; details: mouse, in vivo
Streptococcus pneumoniae [12] = test: animal or person; assay type: functional; details: in Mus musculus, po, read-out: PD50

SMILES | solubility [1] [µg/mL] | MIC (Bacteroides fragilis) [µg/mL] | MIC (Pseudomonas aeruginosa [2]) [µg/mL] | MIC (Streptococcus pneumoniae [3]) [µg/mL] | MIC (Staphylococcus aureus [4]) [µg/mL] | MIC (Morganella morganii) [µg/mL] | logD [5] | MIC (Enterobacter cloacae) [µg/mL] | MIC (Proteus mirabilis) [µg/mL] | MIC (Escherichia coli [6]) [µg/mL] | MIC (Klebsiella pneumoniae) [µg/mL] | MIC (Serratia marcescens) [µg/mL] | MIC (Enterococcus faecalis) [µg/mL] | ED50 (Staphylococcus aureus [7]) [mg/kg] | LD50 [8] [mg/kg] | ED50 (Pseudomonas aeruginosa [9]) [mg/kg] | ED50 (Escherichia coli [10]) [mg/kg] | LD50 [11] [mg/kg] | ED50 (Streptococcus pneumoniae [12]) [mg/kg]
CCc1c(F)c(N2CC[C@H](N)C2)nc2c1c(=O)c(C(=O)O)cn2C1CC1 | 70 (≈ 194 µM) | 1 (≈ 2.77 µM) | 4 (≈ 11.1 µM) | 1 (≈ 2.77 µM) | 1 (≈ 2.77 µM) | 0.5 (≈ 1.39 µM) | 1.37 | 0.25 (≈ 0.694 µM) | 2 (≈ 5.55 µM) | 0.25 (≈ 0.694 µM) | 0.25 (≈ 0.694 µM) | 0.5 (≈ 1.39 µM) | 16 (≈ 44.4 µM) | – | – | – | – | – | –
N[C@H]1CCN(c2nc3c(cc2F)c(=O)c(C(=O)O)cn3-c2ccc(F)cc2F)C1 | – | 0.5 (≈ 1.24 µM) | 0.25 (≈ 0.618 µM) | 0.06 (≈ 0.148 µM) | 0.008 (≈ 0.0198 µM) | 0.06 (≈ 0.148 µM) | – | 0.016 (≈ 0.0396 µM) | 0.03 (≈ 0.0742 µM) | 0.008 (≈ 0.0198 µM) | 0.008 (≈ 0.0198 µM) | 0.06 (≈ 0.148 µM) | 0.13 (≈ 0.322 µM) | – | – | – | – | – | –
O=C(O)c1cn(C2CC2)c2nc(N3CC4CC3CN4)c(F)cc2c1=O (stereo not drawn) | 90 (≈ 261 µM) | – | 0.25 (≈ 0.726 µM) | – | 0.13 (≈ 0.378 µM) | 0.06 (≈ 0.174 µM) | – | 0.03 (≈ 0.0871 µM) | 0.06 (≈ 0.174 µM) | 0.06 (≈ 0.174 µM) | 0.06 (≈ 0.174 µM) | 0.25 (≈ 0.726 µM) | 1 (≈ 2.9 µM) | – | – | – | – | – | –
Cc1c(F)c(N2CC3CCC2CN3)nc2c1c(=O)c(C(=O)O)cn2C1CC1 (stereo not drawn) | – | 16 (≈ 43 µM) | 0.5 (≈ 1.34 µM) | 0.13 (≈ 0.349 µM) | 0.03 (≈ 0.0806 µM) | 0.06 (≈ 0.161 µM) | – | 0.06 (≈ 0.161 µM) | 0.13 (≈ 0.349 µM) | 0.008 (≈ 0.0215 µM) | 0.016 (≈ 0.043 µM) | 0.13 (≈ 0.349 µM) | 0.13 (≈ 0.349 µM) | – | – | – | – | – | –
CCc1c(F)c(N2CCNCC2)nc2c1c(=O)c(C(=O)O)cn2C1CC1 | – | 1 (≈ 2.77 µM) | 16 (≈ 44.4 µM) | 0.25 (≈ 0.694 µM) | 0.5 (≈ 1.39 µM) | 4 (≈ 11.1 µM) | – | 1 (≈ 2.77 µM) | 8 (≈ 22.2 µM) | 0.5 (≈ 1.39 µM) | 1 (≈ 2.77 µM) | 1 (≈ 2.77 µM) | 16 (≈ 44.4 µM) | – | – | – | – | – | –
N[C@H]1CCN(c2nc3c(cc2F)c(=O)c(C(=O)O)cn3C2CC2)C1 | – | 2 (≈ 6.02 µM) | 0.25 (≈ 0.752 µM) | 0.25 (≈ 0.752 µM) | 0.016 (≈ 0.0481 µM) | 0.004 (≈ 0.012 µM) | – | 0.016 (≈ 0.0481 µM) | 0.03 (≈ 0.0903 µM) | 0.002 (≈ 0.00602 µM) | 0.004 (≈ 0.012 µM) | 0.016 (≈ 0.0481 µM) | 0.25 (≈ 0.752 µM) | – | – | – | – | – | –
Cc1c(F)c(N2CCNCC2)nc2c1c(=O)c(C(=O)O)cn2C(C)(C)C | – | > 32 | 4 (≈ 11 µM) | 1 (≈ 2.76 µM) | 0.03 (≈ 0.0828 µM) | 0.25 (≈ 0.69 µM) | – | 0.25 (≈ 0.69 µM) | 0.5 (≈ 1.38 µM) | 0.06 (≈ 0.166 µM) | 0.06 (≈ 0.166 µM) | 0.25 (≈ 0.69 µM) | 2 (≈ 5.52 µM) | – | – | – | – | – | –
Cc1c(F)c(N2CC3CC2CN3)nc2c1c(=O)c(C(=O)O)cn2C1CC1 (stereo not drawn) | 20 (≈ 55.8 µM) | 1 (≈ 2.79 µM) | 0.25 (≈ 0.698 µM) | 0.13 (≈ 0.363 µM) | 0.002 (≈ 0.00558 µM) | 0.016 (≈ 0.0446 µM) | 0.48 | 0.002 (≈ 0.00558 µM) | 0.016 (≈ 0.0446 µM) | 0.002 (≈ 0.00558 µM) | 0.002 (≈ 0.00558 µM) | 0.03 (≈ 0.0837 µM) | 0.13 (≈ 0.363 µM) | 5.4 | 131 | 2.7 | 0.9 | 1750 | 43
Cc1c(F)c(N2CCNCC2)nc2c1c(=O)c(C(=O)O)cn2-c1ccc(F)cc1F | – | 4 (≈ 9.56 µM) | 1 (≈ 2.39 µM) | 0.25 (≈ 0.598 µM) | 0.016 (≈ 0.0382 µM) | 0.13 (≈ 0.311 µM) | – | 0.03 (≈ 0.0717 µM) | 0.25 (≈ 0.598 µM) | 0.016 (≈ 0.0382 µM) | 0.03 (≈ 0.0717 µM) | 0.25 (≈ 0.598 µM) | 1 (≈ 2.39 µM) | – | – | – | – | – | –
